SMILES strings stand for the structures. Converted amounts (≈) assume the structure as drawn.

A short description of data set [1]: Concentration in plasma 1 hr after oral administration. The class given is ADME, cell-free. The settings on record: read-out: Plasma level. The gist of the method:
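Male guinea pigs starved overnight, given prodrug orally at 37 μmol/kg in saline with 0.5% Tween 80. PPP taken 1 h post-dose under pentobarbital. Bioassay: treated PPP diluted with donor PPP, mixed with donor PRP, and aggregation to 5 μM ADP read against a standard curve of PPP spiked with the active acid.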

The nature of data set [2]: Solubility in saline. The note with it: read-out: S. The class given is physicochemical. The gist of the method: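 Solubility in saline determined by UV spectrophotometry.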
In data set [3] the test system is Cavia porcellus. The data set is described as follows: Inhibition of ex vivo platelet aggregation induced by 5 uM Adenosine diphosphate (ADP) 1 hour after oral administration. The class given is functional. The gist of the method:
(§1)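 Fasted male guinea pigs dosed orally at 37 μmol/kg in saline with 0.5% Tween 80, then anesthetized with pentobarbital at 1 h and bled. PRP adjusted to 3.0 × 10⁸/mL, preincubated 2 min, and aggregated with ADP (final 5 μM). Inhibition relative to three vehicle-treated controls per experiment; mean of three animals.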

Data set [4] has as its target Integrin alpha-IIb/beta-3 (Homo sapiens, UniProt P05106+P08514). Put plainly: Inhibition of Fibrinogen binding to Immobilized Human Fibrinogen Receptor. The data set is classed as protein-complex assay. The gist of the method:
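Human platelet GPIIb-IIIa purified (ConA-, heparin-Sepharose, Sephacryl S-300) and coated at 1.5 μg/mL in TBS with 0.0005% Triton, 24 h at 4 °C, then blocked with 3.5% BSA. Compound plus biotinylated fibrinogen (2 μg/mL before 1:1 mixing) incubated 24 h at room temperature. Detection by peroxidase-streptavidin and o-phenylenediamine, A490.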

The species named for data set [5] is Cavia porcellus. The data set is described as follows: In vitro inhibition of guinea pig Platelet-rich plasma (PRP) aggregation induced by 5 uM ADP. The class given is functional.
The species entered for data set [6] is Homo sapiens. The data set is described as follows: In vitro inhibition of human Platelet-rich plasma (PRP) aggregation induced by 5 uM ADP. The data set is classed as functional. In a few lines: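 PRP prepared by 120g 15-min spin of citrated venous blood (3.8% citrate, 1:9) from anesthetized male guinea pigs or male human volunteers, adjusted to 2.5–3.0 × 10⁸ platelets/mL with PPP. PRP warmed 2 min at 37 °C, compound or vehicle added, then 2 min later ADP (final 5 μM). Maximum aggregation compared with control; IC50 estimated.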

The test system of data set [7] is Cavia porcellus. Put plainly: Inhibition of ex vivo platelet aggregation induced by 5 uM Adenosine diphosphate (ADP) 1 hour after oral administration at the dose of 37umol/kg. The class given is functional. The gist of the method:
as §1

Sequence of Integrin alpha-IIb/beta-3 (P05106 27-788 limits assumed): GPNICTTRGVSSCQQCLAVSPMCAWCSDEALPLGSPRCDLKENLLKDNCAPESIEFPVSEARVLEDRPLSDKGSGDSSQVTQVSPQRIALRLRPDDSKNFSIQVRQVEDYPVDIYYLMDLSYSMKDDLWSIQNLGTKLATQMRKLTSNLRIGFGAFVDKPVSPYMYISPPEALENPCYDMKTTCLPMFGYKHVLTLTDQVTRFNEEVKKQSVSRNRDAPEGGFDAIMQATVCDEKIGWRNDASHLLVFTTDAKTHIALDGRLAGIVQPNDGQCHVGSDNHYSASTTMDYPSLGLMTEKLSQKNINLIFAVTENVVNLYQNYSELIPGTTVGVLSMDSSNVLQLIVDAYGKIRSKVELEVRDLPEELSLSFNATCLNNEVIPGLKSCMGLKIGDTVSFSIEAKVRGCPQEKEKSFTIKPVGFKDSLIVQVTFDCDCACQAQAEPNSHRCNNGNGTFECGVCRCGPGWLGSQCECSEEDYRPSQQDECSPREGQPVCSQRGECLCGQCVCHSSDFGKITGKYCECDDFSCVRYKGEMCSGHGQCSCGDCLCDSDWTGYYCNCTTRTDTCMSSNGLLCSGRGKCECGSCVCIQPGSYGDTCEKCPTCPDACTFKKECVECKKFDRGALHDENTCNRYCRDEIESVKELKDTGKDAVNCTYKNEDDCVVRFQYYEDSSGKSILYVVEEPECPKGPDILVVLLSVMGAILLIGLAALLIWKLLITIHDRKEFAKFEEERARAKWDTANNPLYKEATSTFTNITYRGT
Sequence of Integrin alpha-IIb/beta-3 (P08514 32-887 limits assumed): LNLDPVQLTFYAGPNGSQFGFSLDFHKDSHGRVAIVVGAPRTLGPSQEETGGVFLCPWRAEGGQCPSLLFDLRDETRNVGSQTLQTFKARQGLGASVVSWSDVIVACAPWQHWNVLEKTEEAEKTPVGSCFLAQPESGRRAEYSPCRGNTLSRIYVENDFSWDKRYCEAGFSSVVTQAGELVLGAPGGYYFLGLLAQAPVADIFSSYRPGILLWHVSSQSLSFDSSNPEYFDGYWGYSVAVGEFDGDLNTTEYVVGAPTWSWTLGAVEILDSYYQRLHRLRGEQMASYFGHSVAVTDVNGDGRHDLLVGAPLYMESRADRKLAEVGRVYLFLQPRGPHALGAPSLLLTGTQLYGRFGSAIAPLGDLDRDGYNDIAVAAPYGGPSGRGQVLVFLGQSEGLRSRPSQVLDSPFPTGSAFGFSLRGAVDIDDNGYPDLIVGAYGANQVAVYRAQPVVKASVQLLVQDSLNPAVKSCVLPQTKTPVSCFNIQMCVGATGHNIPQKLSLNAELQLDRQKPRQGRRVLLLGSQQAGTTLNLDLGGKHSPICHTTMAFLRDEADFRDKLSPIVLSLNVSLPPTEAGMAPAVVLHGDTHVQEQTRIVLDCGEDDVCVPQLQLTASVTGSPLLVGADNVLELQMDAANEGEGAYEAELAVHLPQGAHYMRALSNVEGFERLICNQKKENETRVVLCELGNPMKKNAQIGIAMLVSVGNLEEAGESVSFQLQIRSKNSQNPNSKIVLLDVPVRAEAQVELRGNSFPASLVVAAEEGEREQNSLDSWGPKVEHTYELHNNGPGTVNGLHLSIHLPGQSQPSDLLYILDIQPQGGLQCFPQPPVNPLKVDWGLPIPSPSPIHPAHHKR
Sequence of Integrin alpha-IIb/beta-3 (P08514 891-1039 limits assumed): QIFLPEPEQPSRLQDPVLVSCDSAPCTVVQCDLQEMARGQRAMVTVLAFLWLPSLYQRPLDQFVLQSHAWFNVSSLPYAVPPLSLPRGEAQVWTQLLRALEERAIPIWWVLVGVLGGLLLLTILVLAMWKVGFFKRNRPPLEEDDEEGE

Turning to `C#CCNC(=N)c1ccc(C(=O)Nc2ccc3c(c2)CC(CC(=O)OCC)CO3)cc1` (stereo not drawn), the concentration at 1 h in data set [1] turned out to be 3800 nM. Further, the solubility in data set [2] stood at 106000 µg/mL (≈ 253000 µM). For the same compound, the Inhibition (commonly the relative decrease from the control value, in per cent) in data set [3] is on record as 99%.
`C=CCNC(=N)c1ccc(C(=O)Nc2ccc3c(c2)CC(CC(=O)OCC)CC3)cc1` (stereo not drawn): in data set [1], the concentration at 1 h amounted to 380 nM. In data set [3], the Inhibition is on record as 21%.
With `NC(=NCc1ccco1)c1ccc(C(=O)Nc2ccc3c(c2)CC(CC(=O)O)CC3)cc1` (stereo not drawn), the IC50 (as a rule, the concentration that gives 50% inhibition) came to 0.2 nM in data set [4] and 0.62 µM in data set [5].
On to `N=C(N)c1ccc(C(=O)Nc2ccc3c(c2)CC(CC(=O)O)CO3)cc1` (stereo not drawn), for which the IC50 in data set [4] came out at 0.073 nM; in data set [6] it was 0.049 µM.
The compound `N=C(N)c1ccc(/C=C/c2ccc3c(c2)CC(CC(=O)O)CC3)cc1` (stereo not drawn) returned an IC50 in data set [5] of 5 µM.
For `N=C(c1ccc(C(=O)Nc2ccc3c(c2)CC(CC(=O)O)CO3)cc1)N1CCOCC1` (stereo not drawn), the IC50 turned out to be 0.098 nM in data set [4], 0.23 µM in data set [5] and 0.066 µM in data set [6].
Consider `CCC/N=C(\N)c1ccc(C(=O)Nc2ccc3c(c2)CC(CC(=O)OCC)CC3)cc1` (stereo not drawn), for which the concentration at 1 h in data set [1] is less than 180 nM. Moreover, in data set [3], the Inhibition was found to be 3%.
Turning to `CCCNC(=N)c1ccc(C(=O)Nc2ccc3c(c2)CC(CC(=O)O)CC3)cc1` (stereo not drawn), the IC50 in data set [4] stood at 0.13 nM; in data set [5], 0.17 µM; in data set [6], 0.068 µM.
On the same counts, the results for `C#CCNC(=N)c1ccc(C(=O)Nc2ccc3c(c2)CC(CC(=O)O)CO3)cc1` (stereo not drawn) are 0.13 nM, 0.35 µM and 0.078 µM.
`CCOC(=O)CC1COc2ccc(NC(=O)c3ccc(C(=N)N4CCOCC4)cc3)cc2C1` (stereo not drawn): the concentration at 1 h in data set [1] amounted to 8400 nM. Also, the solubility in data set [2] is greater than 200000 µg/mL. Also, the Inhibition in data set [3] came to 99%.
For the compound `N=C(c1ccc(C(=O)Nc2ccc3c(c2)CC(CC(=O)O)CC3)cc1)N1CCOCC1` (stereo not drawn), the IC50 came to 0.15 nM in data set [4], 0.19 µM in data set [5] and 0.08 µM in data set [6].
In the case of `C#CC/N=C(\N)c1ccc(C(=O)Nc2ccc3c(c2)CC(CC(=O)O)CC3)cc1` (stereo not drawn), the IC50 was 0.16 nM in data set [4], 0.3 µM in data set [5] and 0.1 µM in data set [6].
As to `N=C(N)c1ccc(COc2ccc3ccc(CC(=O)O)cc3c2)cc1`, in data set [5], the IC50 is greater than 1000 µM.
As for `C#CCNC(=N)c1ccc(C(=O)Nc2ccc3c(c2)CC(CC(=O)OCC)CC3)cc1` (stereo not drawn), the concentration at 1 h in data set [1] is 1000 nM. Also, the solubility in data set [2] came to 1500 µg/mL (≈ 3590 µM). Further, the Inhibition in data set [3] came out at 99%.
Take `N=C(N)c1ccc(C(=O)Nc2ccc3c(c2)CN(CC(=O)O)CC3)cc1`: the results for the IC50 in data set [5] and in data set [6] were 6.6 µM and 0.29 µM, respectively.
For the compound `N=C(N)c1ccc(COc2ccc3c(c2)CC(CC(=O)O)CC3)cc1` (stereo not drawn), the IC50 in data set [6] was 1.5 µM.
Take `C=CCNC(=N)c1ccc(C(=O)Nc2ccc3c(c2)CC(CC(=O)O)CC3)cc1` (stereo not drawn): the IC50 in data set [4] came to 0.26 nM; in data set [5], 0.49 µM.
For `N=C(N)c1ccc(C(=O)Nc2ccc3c(c2)CC(CC(=O)O)CC3)cc1` (stereo not drawn), the half-maximal inhibitory concentration (IC50) in data set [4] turned out to be 0.12 nM; in data set [5], 0.37 µM; in data set [6], 0.057 µM. In addition, the inhibition in vivo (commonly the relative decrease from the control value, in per cent) at 37 µmol/kg in data set [7] was 8%.
As for `CCOC(=O)CC1CCc2ccc(NC(=O)c3ccc(C(=N)N)cc3)cc2C1` (stereo not drawn), the solubility in data set [2] is 260 µg/mL (≈ 685 µM). The compound also yielded an inhibition in vivo at 37 µmol/kg in data set [7] of 41%.
As to `CCOC(=O)CC1CCc2ccc(NC(=O)c3ccc(C(=N)NCc4ccco4)cc3)cc2C1` (stereo not drawn), the concentration at 1 h in data set [1] was 850 nM. The solubility in data set [2] amounted to 1060 µg/mL (≈ 2310 µM). Moreover, the Inhibition in data set [3] is reported as 91%.
Take `N=C(c1ccc(C(=O)Nc2ccc3c(c2)C[C@@H](CC(=O)O)CO3)cc1)N1CCOCC1`: the IC50 in data set [4] was found to be 0.12 nM; in data set [5], 0.11 µM; in data set [6], 0.035 µM.
Turning to `N=C(N)c1ccc(CCc2ccc3c(c2)CC(CC(=O)O)CC3)cc1` (stereo not drawn), the IC50 in data set [6] turned out to be 0.37 µM.
Take `N=C(c1ccc(C(=O)Nc2ccc3c(c2)C[C@H](CC(=O)O)CO3)cc1)N1CCOCC1`: the IC50 turned out to be 2.6 nM in data set [4] and 0.36 µM in data set [6].
As to `CN(C(=O)c1ccc(C(=N)N)cc1)c1ccc2c(c1)CC(CC(=O)O)CC2` (stereo not drawn), the IC50 in data set [5] was 1.8 µM; in data set [6] it was 0.2 µM.
`CCOC(=O)CC1COc2ccc(NC(=O)c3ccc(C(=N)N)cc3)cc2C1` (stereo not drawn): the solubility in data set [2] worked out at 410 µg/mL (≈ 1070 µM). For the same compound, in data set [7], the inhibition in vivo at 37 µmol/kg was 40%.
Take `CCOC(=O)CC1CCc2ccc(NC(=O)c3ccc(C(=N)N4CCOCC4)cc3)cc2C1` (stereo not drawn): in data set [1], the concentration at 1 h came to 7300 nM. The solubility in data set [2] was greater than 200000 µg/mL. Besides, the Inhibition in data set [3] amounted to 98%.
Regarding `N=C(N)c1ccc(NC(=O)c2ccc3c(c2)CC(CC(=O)O)CC3)cc1` (stereo not drawn), the IC50 in data set [5] is 0.23 µM; in data set [6], 0.046 µM.

Values taken from ChEMBL document CHEMBL1131137, “New platelet fibrinogen receptor glycoprotein IIb-IIIa antagonists: orally active series of N-alkylated amidines with a 6,6-bicyclic template” (J Med Chem, 1998).
